The target of this assay is Diacylglycerol lipase-alpha (Mus musculus) (UniProt Q6WQJ1). Nature of the assay: blocking of DAGLa probe labeling in membranes – biochemical, gel-based competitive ABPP, recombinant, fluorescence, selectivity assay for DAGLb inhibitor project, late-stage follow-up (AID 602403). The following applies: HEK293T membrane mouse DAGLa, at 0.4 µM, stronger effect = higher value. The gist of the method:
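Assay system – membrane proteome of 293T HEK cells transiently overexpressing mouse DAGLa · Medium – Dulbecco's phosphate-buffered saline (DPBS) · Also added – HT-01 probe, 1 µM · Timing – compound pre-incubation 30 min, probe labeling 30 min, both 37 °C · Technique – in-gel fluorescence after SDS-PAGE · Measure – % inhibition from band IOD · Benchmarks – DMSO high, blank-gel background low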

This passage reports inhibition results from PubChem BioAssay AID602403 (The Scripps Research Institute Molecular Screening Center, 2012).

A number with no mark means an inactive call. The source made the active and inactive calls.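 Rule for the calls: active = inhibition of the enzyme-probe labelling of at least 50% at one fixed dose; inactive = inhibition below 50%.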

Chain of Diacylglycerol lipase-alpha (Mus musculus) (Q6WQJ1 whole entry, looked up): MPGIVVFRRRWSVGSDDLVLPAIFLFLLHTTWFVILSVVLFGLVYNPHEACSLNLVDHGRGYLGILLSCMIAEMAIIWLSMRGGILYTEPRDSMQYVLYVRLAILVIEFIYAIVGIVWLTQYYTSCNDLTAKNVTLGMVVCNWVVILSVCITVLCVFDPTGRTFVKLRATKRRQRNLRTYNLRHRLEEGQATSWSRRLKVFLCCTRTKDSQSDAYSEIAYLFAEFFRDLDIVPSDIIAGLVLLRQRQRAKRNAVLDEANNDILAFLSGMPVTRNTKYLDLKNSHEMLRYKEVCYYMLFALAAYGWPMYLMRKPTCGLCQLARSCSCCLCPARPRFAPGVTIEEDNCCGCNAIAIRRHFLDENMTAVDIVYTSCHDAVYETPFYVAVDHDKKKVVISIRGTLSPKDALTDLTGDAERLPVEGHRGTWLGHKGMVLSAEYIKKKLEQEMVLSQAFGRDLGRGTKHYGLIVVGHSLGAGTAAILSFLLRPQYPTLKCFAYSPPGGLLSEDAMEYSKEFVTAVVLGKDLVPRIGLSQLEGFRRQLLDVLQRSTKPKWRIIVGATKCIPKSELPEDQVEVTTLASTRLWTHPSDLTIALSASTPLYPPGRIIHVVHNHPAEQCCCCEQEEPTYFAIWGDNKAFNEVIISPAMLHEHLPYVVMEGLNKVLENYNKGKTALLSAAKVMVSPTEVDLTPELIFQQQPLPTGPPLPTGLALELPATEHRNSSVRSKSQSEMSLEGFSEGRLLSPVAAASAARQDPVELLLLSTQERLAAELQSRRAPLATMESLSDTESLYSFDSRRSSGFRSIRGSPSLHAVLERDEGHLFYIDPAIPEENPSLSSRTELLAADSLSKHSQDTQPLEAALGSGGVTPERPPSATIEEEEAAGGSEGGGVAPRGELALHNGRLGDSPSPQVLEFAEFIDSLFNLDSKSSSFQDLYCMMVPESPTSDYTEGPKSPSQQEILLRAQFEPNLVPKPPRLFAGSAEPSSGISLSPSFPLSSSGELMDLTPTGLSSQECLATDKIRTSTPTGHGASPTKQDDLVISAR

`COc1ccccc1-c1ccc(-c2cn(C(=O)N3CCCCC3Cc3ccccc3)nn2)cc1` (stereo not drawn): the inhibition is 40%.

As for `O=C(N1CCCCC1Cc1ccccc1)n1cc(-c2ccc(OC(F)(F)F)cc2)nn1` (stereo not drawn), the inhibition was 50% (active).

Consider `COc1ccc(-c2ccc(-c3cn(C(=O)N4CCCCC4c4ccccc4)nn3)cc2)cc1` (stereo not drawn), for which the inhibition was 0%.
